From ChEMBL document CHEMBL5712908, “A genome-wide RNAi screen reveals essential therapeutic targets of breast cancer stem cells” (2019)
The source made the active and inactive calls. The rule behind the calls is not given here.

Columns and labels:
SUM-159-PT [1] = experiment: Anticancer activity against human SUM159 cells expressing BFP assessed as reduction in ALDHbr cell at 50 nM by LSR2 cytometer analysis; format: functional
SUM149PT [2] = experiment: Anticancer activity against human SUM149 cells assessed as ALDHbr cells at 1 mM by LSR2 cytometer (reference value: 4.8%); format: functional; design: dose or concentration left out as unconfirmed
Breast cancer cell line [3] = experiment: Antitumor activity against human CRCM434 negative breast cancer cells orthotopically xenografted in NSG mouse model of PDX assessed as reduction in tumor volume at 50 mg/kg, ip 5 out of 7 for 2 weeks; format: functional, organism-based
Summary of the method: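 Chemo-naïve triple-negative PDX cells injected at 100,000 per fat pad, two fat pads per NSG mouse. At ~80 mm³ tumours, mice received i.p. 3 mg/kg daily for 14 days or 50 mg/kg 5 of 7 days for 2 weeks; placebo was DMSO/HPCD 10% (1:9). Five mice (10 tumours) per group. Tumour growth monitored; after 2 weeks tumours dissociated, mouse cells excluded via anti-H2Kd, ALDHbr measured by ALDEFLUOR flow cytometry and normalised to vehicle.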

Breast cancer cell line [4] = experiment: Synergistic antitumor activity against human CRCM434 negative breast cancer cells xenografted in NSG mouse model of PDX assessed as reduction metastasis formation in lung at 50 mg/kg, ip 5 out of 7 for 2 weeks cotreated with salinomycin; format: functional, organism-based
Summary of the method: (§1)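 Luciferase-expressing PDX cells sorted H2Kd⁻ and viable, 100,000 in 100 μl PBS injected in NSG tail vein. From the next day, salinomycin 3 mg/kg i.p. daily and/or JQ1 50 mg/kg i.p. 5 of 7 days for 2 weeks. Lungs and liver imaged by bioluminescence after i.p. luciferin 30 mg/kg; normalised photon flux; 10 mice/group; Wilcoxon test.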

SUM-159-PT [5] = experiment: Anticancer activity against human SUM159 cells assessed as effect on RFP+/BFP+ cell ratio upto 100 uM after 72 hrs by ALDEFLUOR staining based flow cytometric analysis; format: functional
SUM-159-PT [6] = experiment: Induction of apoptosis in human SUM159 cells expressing ALDH upto 100 uM incubated for 72 hrs by ALDEFLUOR/YO-PRO-3/ Hoechst 33342 staining based high content imaging microscopic analysis; format: functional, cell-based
Summary of the method: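 SUM159 at 3,000 cells/well on collagen plates, dosed at 6, 24 and 48 h post-seeding; 0.1% DMSO negative control, cisplatin positive control. At 72 h stained 30 min at 37°C with ALDEFLUOR, YO-PRO-3 and Hoechst 33342, then imaged ice-cold. YO-PRO-3-positive nuclei (above untreated signal) counted over total cells, per ALDHbr/ALDH- subpopulation; n = 6.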

SUM-159-PT [7] = experiment: Anticancer activity against human SUM159 cells expressing BFP assessed as reduction in ALDHbr cell at 5 to 500 nM by LSR2 cytometer analysis; format: functional, cell-based; details: dose 5-500 nM
SUM-159-PT [8] = experiment: Synergistic anticancer activity against human SUM159 cells at 500 nM incubated for 72 hrs in presence of salinomycin by ALDEFLUOR staining based flow cytometric analysis; format: functional, cell-based
Breast cancer cell line [9] = experiment: Synergistic antitumor activity against patient-derived breast cancer cells orthotopically xenografted in NSG mouse model of PDX assessed as reduction in Ki67 cells at 50 mg/kg, ip 5 out of 7 for 2 weeks cotreated with salinomycin by Immunostaining analysis; format: functional, organism-based; details: Homo sapiens
Summary of the method: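 Paraffin sections of treated PDX tumours deparaffinised and subjected to antigen retrieval in citrate buffer pH 6. Peroxidase staining with ready-to-use Ki67 or cleaved caspase-3 antibody, DAB substrate, haematoxylin counterstain. Proportion of positive cells quantified; n = 3; t-test.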

SUM149PT [10] = experiment: Antitumor activity against human SUM149 cells assessed as K-score by measuring ALDHbr cells by LSR2 cytometer; format: functional
Summary of the method: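 Cell lines exposed for 72 h in adherent culture to a range of concentrations centred on the MTS-derived IC50. ALDHbr proportion measured by ALDEFLUOR flow cytometry (LSR2). K-score is the linear regression coefficient, on log10-transformed doses, between the untreated condition and the dose predicted to give a 50% decrease or increase in ALDHbr proportion versus control.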

Breast cancer cell line [11] = experiment: Synergistic antitumor activity against human CRCM434 negative breast cancer cells orthotopically xenografted in NSG mouse model of PDX assessed as reduction in tumor volume at 50 mg/kg, ip 5 out of 7 for 2 weeks cotreated with salinomycin; format: functional, organism-based
Summary of the method: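 Orthotopic PDX in NSG mice, 100,000 cells per fat pad, two pads per mouse; treatment from ~80 mm³ tumours with salinomycin i.p. 3 mg/kg daily 14 days, JQ1 i.p. 50 mg/kg 5 of 7 days for 2 weeks, or combination, against placebo DMSO/HPCD 10% (1:9). Tumour growth monitored; n = 10 tumours per group.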

Breast cancer cell line [12] = experiment: Synergistic antitumor activity against human CRCM434 negative breast cancer cells xenografted in NSG mouse model of PDX assessed as reduction metastasis formation in liver at 50 mg/kg, ip 5 out of 7 for 2 weeks cotreated with salinomycin; format: functional, organism-based; summary of the method: as §1
SUM-159-PT [13] = experiment: Synergistic anticancer activity against human SUM159 cells expressing BFP assessed as reduction in ALDHbr cell 50 nM in presence of salinomycin by LSR2 cytometer analysis; format: functional
SUM-159-PT [14] = experiment: Synergistic apoptosis in human SUM159 cells expressing ALDHbr at 500 nM incubated for 72 hrs in presence of salinomycin by ALDEFLUOR/YO-PRO-3/ Hoechst 33342 staining based high content imaging microscopic analysis; format: functional, cell-based
Summary of the method: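 SUM159 cells seeded at 3,000 cells/well in collagen-coated 96-well plates. Drug added at 6, 24 and 48 h post-seeding. Cisplatin served as positive control and 0.1% v/v DMSO as vehicle control. At 72 h post-seeding, cells were stained with ALDEFLUOR, YO-PRO-3 (1/4,000) and Hoechst 33342 (10 μg/ml) in ALDEFLUOR buffer for 30 min at 37°C, then imaged on ice by high-content microscopy, 9 fields/well. DEAB set the ALDHbr gate. YO-PRO-3⁺ fraction per subpopulation was gated against untreated cells.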

SUM-159-PT [15] = experiment: Synergistic anticancer activity against human SUM159 cells assessed as decrease in primary tumor sphere formation at 62 nM incubated for 72 hrs in presence of salinomycin by Extreme limiting dilution analysis; format: functional
Summary of the method: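 72 h adherent pretreatment (Sal/JQ1 62 nM/62 nM; docetaxel added at 2 nM where used), then single cells plated in ultra-low attachment 96-well plates in serum-free mammary epithelium basal medium at 25/10/5/3/2/1 cells/well (18–36 wells/condition). Wells with ≥1 sphere after 10 days scored positive; sphere-forming frequency by ELDA. Secondary spheres from dissociated primary spheres. n = 4; pairwise chi-square.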

Breast cancer cell line [16] = experiment: Antitumor activity against human reimplanted CRCM434 negative breast cancer cells orthotopically xenografted in NSG mouse model of PDX assessed as reduction tumor volume at 50 mg/kg, ip 5 out of 7 for 2 weeks by limiting dilation analysis; format: functional, organism-based
Summary of the method: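 After 2 weeks of i.p. treatment (3 mg/kg daily or 50 mg/kg 5 of 7 days), dissociated PDX tumour cells reimplanted into secondary NSG mice at 50, 500 or 5,000 cells. A mouse counted as tumour-bearing once a tumour reached 10 mm. bCSC frequency per 10,000 cells estimated by ELDA; pairwise chi-square test.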

## Cc1sc2c(c1C)C(c1ccc(Cl)cc1)=N[C@@H](CC(=O)OC(C)(C)C)c1nnc(C)n1-2
SUM-159-PT [1]
  fold change (FC): 2
SUM149PT [2]
  Activity: 1.2%
Breast cancer cell line [3]
  Activity: Active
Breast cancer cell line [4]
  Activity: Active
SUM-159-PT [5]
  Activity: inactive
SUM-159-PT [6]
  Activity: Active
SUM-159-PT [7]
  Activity: Active
SUM-159-PT [8]
  Activity: inactive
Breast cancer cell line [9]
  Activity: Active
SUM149PT [10]
  Activity: -0.13
Breast cancer cell line [11]
  Activity: Active
Breast cancer cell line [12]
  Activity: Active
SUM-159-PT [13]
  fold change (FC): 4
SUM-159-PT [14]
  Activity: Active
SUM-159-PT [15]
  fold change (FC): 2.4
Breast cancer cell line [16]
  Activity: Active
